Where two headings read alike, the source gives them in different places.
What was measured:
[1] = system: plaque psoriasis; conditions: cited from earlier work; for Mean total lesion score decrease from baseline: week 4
[2] = Plasma pharmacokinetics after 4 weeks of topical treatment; format: in vivo, human; conditions: approx. 1.5% BSA, comparator Pfizer, data on file
How it was run: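 Adults with mild-to-moderate chronic plaque psoriasis applied test-compound ointment (one formulation 2%, 20 mg g−1) twice daily for 4 weeks at 3 mg cm−2 to a fixed 300 cm2 area. Week-4 plasma sampled predose and 1, 2, 4–9 h post-dose.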

[3] = system: psoriasis; conditions: week 4; 13-point scale; cited from earlier work

## N#CC[C@H](C1CCCC1)n1cc(-c2ncnc3[nH]ccc23)cn1 [INCB018424]
[1]; cream, 4 weeks
  Tolerability of topical application: well tolerated
[1]; 1.0% cream daily
  Mean total lesion score decrease from baseline: 53%
[1]; 1.5% cream twice daily
  Mean total lesion score decrease from baseline: 54%

## C[C@@H]1CCN(C(=O)CC#N)C[C@@H]1N(C)c1ncnc2[nH]ccc12 [tofacitinib, Tofacitinib]
[2]
  Mean systemic exposure lower than with oral tofacitinib 2 mg twice daily: approximately 40 fold

## CCC(=O)OCC(=O)[C@@]1(OC(=O)CC)[C@@H](C)C[C@H]2[C@@H]3CCC4=CC(=O)C=C[C@]4(C)[C@@]3(F)[C@@H](O)C[C@@]21C [betamethasone dipropionate]
[3]
  Total lesion sum score percentage change from baseline: –41%

— article PMC3761190 (The British Journal of Dermatology, 2013)
